KCNQ1 inh = blocks the human KCNQ1 potassium channel | hit rate 1.3% among 310,000 | CHO-K1 KCNQ1, FluxOR thallium flux fluorescence; hits give high values | AID 2642 | B-score at 10 µM;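 active = compounds whose thallium flux B-score, printed positive for inhibition, exceeds three library SD while starting fluorescence stays within three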;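 note: channel opened by potassium depolarization with thallium stimulus after 20 min compound exposure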
hERG protect = shields human hERG channel from block by proarrhythmic agents | Q12809 | CHO-hERG, FluxOR thallium flux, dofetilide IC70 present | activation (rescue from dofetilide block), less the hit threshold, % at 10 µM | hit rate 0.51% among 310,000;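 active = activation above the mean of controls blocked by dofetilide plus 5 SD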;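 note: thallium influx through hERG after potassium depolarization seen as dye fluorescence rise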
Target sequence (Q12809 whole entry, looked up): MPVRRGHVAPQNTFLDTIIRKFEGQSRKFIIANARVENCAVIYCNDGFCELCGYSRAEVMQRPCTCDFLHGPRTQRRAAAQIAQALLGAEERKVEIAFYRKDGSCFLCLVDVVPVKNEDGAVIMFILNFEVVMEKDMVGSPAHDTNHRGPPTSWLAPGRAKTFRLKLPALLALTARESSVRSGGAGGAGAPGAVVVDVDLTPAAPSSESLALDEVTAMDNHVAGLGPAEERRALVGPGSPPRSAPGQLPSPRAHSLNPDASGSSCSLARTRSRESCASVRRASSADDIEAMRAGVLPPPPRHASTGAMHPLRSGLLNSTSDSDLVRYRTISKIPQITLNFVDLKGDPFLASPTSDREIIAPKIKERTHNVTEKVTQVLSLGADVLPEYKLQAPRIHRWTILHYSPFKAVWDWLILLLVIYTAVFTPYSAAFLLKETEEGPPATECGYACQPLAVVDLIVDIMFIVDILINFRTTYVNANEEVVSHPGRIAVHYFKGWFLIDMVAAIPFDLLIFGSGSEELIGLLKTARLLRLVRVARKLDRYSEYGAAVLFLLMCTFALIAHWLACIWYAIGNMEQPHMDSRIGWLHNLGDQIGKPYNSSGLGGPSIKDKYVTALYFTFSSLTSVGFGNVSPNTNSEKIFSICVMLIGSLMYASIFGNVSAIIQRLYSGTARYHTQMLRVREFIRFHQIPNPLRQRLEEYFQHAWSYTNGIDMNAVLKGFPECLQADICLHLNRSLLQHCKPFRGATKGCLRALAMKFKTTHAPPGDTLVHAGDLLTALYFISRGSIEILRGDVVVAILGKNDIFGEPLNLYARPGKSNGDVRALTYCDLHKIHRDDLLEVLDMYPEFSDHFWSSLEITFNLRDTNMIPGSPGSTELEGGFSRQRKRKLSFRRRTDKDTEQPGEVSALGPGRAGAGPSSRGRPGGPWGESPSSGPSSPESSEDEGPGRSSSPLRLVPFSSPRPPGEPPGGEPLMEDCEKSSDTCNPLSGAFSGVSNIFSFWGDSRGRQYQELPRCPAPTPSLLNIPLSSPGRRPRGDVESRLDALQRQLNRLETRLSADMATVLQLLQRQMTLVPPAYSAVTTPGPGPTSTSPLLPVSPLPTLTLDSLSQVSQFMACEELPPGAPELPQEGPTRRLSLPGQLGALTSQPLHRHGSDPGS
KCNQ1 act = potentiates or activates the human KCNQ1 potassium channel | P51787 | CHO-K1 KCNQ1, thallium flux FluxOR fluorescence; hits give high values | B-score at 10 µM | hit rate 0.35% among 310,000;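 active = fluorescence ratio B-score, a plate-corrected score, at least three library SD, with initial intensity B-score within 5 SD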
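Medium – assay buffer, equal DMSO in all wells · Material – CHO-K1 cell line with stable KCNQ1 potassium channel expression · Signal – kinetic FluxOR thallium fluorescence, 10-s 1-Hz baseline, 110-s post-stimulus read · Compound – single concentration per compound, DMSO matched to controls · Schedule – 37 °C overnight plating, 90-min dark dye load, 20-min compound pretreatment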
KCNK3 block = human KCNK3 channel inhibition, primary screen. O14649. CHO-KCNK3 thallium flux, FluxOR fluorescence; hits give low values. B-score at 10 µM. hit rate 0.84% among 340,000. AID 602410;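 active = B-score under library mean minus 4 SD, starting fluorescence ratio at most library mean plus 5 SD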;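 note: more negative B-score means stronger inhibition of thallium flux through KCNK3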
KCNK9 block = human KCNK9 channel inhibition. HEK293 KCNK9, FluxOR thallium flux fluorescence; hits give low values. B-score at 10 µM. hit rate 1.2% among 310,000. AID 488922;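 active = ratio B-score over 3 SD below the library mean, with starting fluorescence within 5 SD of its mean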;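 note: negative B-score means less thallium flux so channel inhibition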
KCNK9 inh conf = confirmation of human KCNK9 potassium channel inhibitors; shares compounds with KCNK9 block; HEK293 KCNK9 cells, FluxOR thallium flux fluorescence; inhibition, % at 10 µM; hit rate 43% among 4,900; AID 492992;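 active = thallium signal inhibited by more than 5 SD of the compound-free buffer control wells, on both duplicate plates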;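 note: 0% = assay buffer control wells without compound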
Kir21 sel = tests whether KCNK9 modulators also affect mouse Kir2.1 | shares compounds with KCNK9 block | Kir2.1 cells, FluxOR thallium flux fluorescence | inhibition, % at 10 µM | hit rate 4% among 4,900;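 active = thallium signal drop more than 5 SD beyond the mean of the no-compound control wells, seen in both duplicate plates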;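 note: signal is fluorescence rise after thallium addition divided by baseline fluorescence; plate controls were assay buffer only for no effect and full block by chlorpromazine control for full effect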
KCNK9 uninduced = second check of KCNK9 modulator effects in non-induced HEK293 cells; shares compounds with KCNK9 block; FluxOR thallium flux; inhibition, % at 10 µM; hit rate 40% among 4,900; AID 492997;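 active = thallium signal drop beyond 5 SD of the untreated control mean, on both duplicate plates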;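 note: plate controls were buffer only IC0 wells for no effect and SID17386958 at its maximal inhibitory level for full effect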
Numbers without * were called inactive; i = inactive; / = not tested or not shown. Most compounds without a hit are left out; they make up all but 3.1% or so of the library.

SMILES	KCNQ1 inh	hERG protect	KCNQ1 act	KCNK3 block	KCNK9 block	KCNK9 inh conf	Kir21 sel	KCNK9 uninduced
Oc1ccc2ccccc2c1C=NCc1ccccc1	i	-3.4	i	i	i	i	i	i
CCCOc1ccc(C(=O)C(CN2CCOCC2)c2ccccc2)cc1 (centres undefined)	i	-8.2	i	i	i	i	i	i
CC(=Nc1ccccc1)c1sc2ccccc2c1O	i	-12.8	i	i	i	/	/	/
Cn1ncc2c(NNC(=O)C3CCCCC3)ncnc21	i	-3.8	i	i	i	/	/	/
COc1cccc(NC(=O)CN(C)C(=O)/C=C/c2cn(-c3ccccc3)nc2-c2ccc(OC)c(OC)c2)c1	/	/	/	i	/	/	/	/
CCOc1ccc(OCCOCCOc2ccccc2Cl)cc1	i	-7.7	i	i	i	i	i	i
C=Cc1ccc(CSc2cc(C)nc3nc(C)nn23)cc1	i	-8.5	i	i	i	/	/	/
Cc1ccc(C)c(NC(=S)N/N=C2/CCCCc3ccccc32)c1	i	-3.8	i	i	i	i	i	i
Cn1c(=O)c2c(nc(N3CCc4ccccc4C3)n2Cc2ccccc2F)n(C)c1=O	i	-8.8	i	i	i	/	/	/
CCN(Cc1ccccc1)C(c1ccc(Cl)cc1)c1nnnn1C(C)(C)C (centres undefined)	i	-2.7	i	i	-10.4*	59.0%*	i	54.0%*
CC(SCc1ccccc1)C(=O)Nc1ccc(F)cc1 (centres undefined)	i	-9.9	i	i	i	/	/	/
O=C(C/C=N/OCc1ccc(F)cc1Cl)c1cnc(-c2ccccc2)s1	i	-6.8	i	i	i	i	i	i
Cc1ccnc(Nc2nc(-c3c(C)nc4sccn34)cs2)c1	i	-13.9	i	i	-16.6*	40.0%*	i	28.0%*
CCCc1c(C(=O)N/N=C/c2ccco2)nnn1-c1nonc1N	i	-4.3	i	i	i	/	/	/
Cc1nn(C)cc1/C=N\NC(=O)c1ccc2c(c1)c(C)c(C)n2Cc1ccccc1	i	1.3	i	i	-18.8*	64.0%*	i	39.5%*
Cc1ccc(/C=N/NC(=O)c2cccc(S(=O)(=O)N3CCOCC3)c2)o1	i	-1.9	i	i	i	/	/	/
O=C(c1ccccc1)c1cnc(-c2ccc(Cl)cc2)s1	i	-6.9	i	i	i	/	/	/
O=C(CN1c2cccc3cccc(c23)S1(=O)=O)Nc1ccccc1F	i	-2.8	i	i	i	/	/	/
CC(C)S(=O)(=O)c1nsc2nc(=O)c(/C=C3\C=Nc4ccccc43)c(N)n12	i	-22.0	i	i	i	i	i	i
COc1ccc(-c2ccc(=O)n(CC(=O)NCC3COCCO3)n2)cc1 (centres undefined)	i	-7.9	i	i	i	/	/	/
Fc1c(F)c(F)c(N=Cc2ccc3ncccc3c2)c(F)c1F	i	-5.5	i	i	i	/	/	/
COc1ccc(CN(C(=O)c2snc(C(N)=O)c2N)C(CC(C)C)C(=O)NC2CCCCC2)cc1 (centres undefined)	i	-12.5	i	i	i	/	/	/
CC(=O)NC(=S)Nc1ccc(N2CCOCC2)c(S(=O)(=O)Nc2cc(Cl)ccc2Cl)c1	i	-25.2	i	i	-15.2*	66.5%*	i	27.0%*
Cc1ccc(/C=N/NC(=O)CSc2nc3ccccc3n2Cc2ccc(Cl)cc2)o1	i	-11.4	i	i	-21.2*	62.5%*	i	50.5%*
Cc1cccc(-n2nc(C(=O)c3ccco3)cc(-c3nc4ccccc4[nH]3)c2=N)c1	10*	-23.1	i	i	i	i	i	i
SMILES	KCNQ1 inh	hERG protect	KCNQ1 act	KCNK3 block	KCNK9 block	KCNK9 inh conf	Kir21 sel	KCNK9 uninduced
COc1ccc(C(=O)C2CC2c2ccc3c(c2)OCO3)cc1 (centres undefined)	i	-7.8	i	i	i	i	i	30.0%*
COc1ccc(-n2nnnc2/C=C/Nc2cc(C(F)(F)F)ccc2OC)cc1	i	-8.7	i	i	-12.4*	34.0%*	i	43.0%*
CCOCCCNC(=S)N1CCCN(c2nc3cc(C)c(C)cc3cc2C#N)CC1	i	-20.9	i	i	i	i	i	i
CSc1nc2ccccc2cc1/C=C(\C#N)c1ccccc1	i	-5.5	i	i	-12.6*	53.5%*	i	41.5%*
COc1ccc(C2CC(=O)N3CN(c4ccc(C)c(Cl)c4)CSC3=C2C#N)cc1 (centres undefined)	i	-9.2	i	i	i	i	i	i
O=C1CC(=O)N(CCc2ccccc2)C(=O)N1CCc1ccccc1	i	-12.2	i	i	i	i	i	i
COc1ccc(C(=O)N/N=C/c2sc3ccccc3c2O)cc1	i	-11.0	i	i	i	/	/	/
CC(/C=N/NC(=O)CSc1ccccn1)=C\c1ccc(C(C)C)cc1	i	-12.8	i	i	-12.9*	59.0%*	i	37.0%*
c1ccc(-c2nc(NCc3ccco3)c3oc4ccccc4c3n2)cc1	i	-17.9	i	i	-8.67*	38.5%*	i	35.0%*
COc1ccc(COc2ccsc2C(=O)Nc2ccc(Cl)cc2)cc1	i	-11.5	i	i	-9*	44.5%*	i	26.5%*
O=S(=O)(Nc1c(S(=O)(=O)c2ccccc2)c2nc3ccccc3nc2n1C1CCCCC1)c1ccccc1	i	-16.9	i	i	i	i	i	i
Cc1cnc(C(=O)N2CCCC(N3CCN(c4ccccc4C)CC3)C2)cn1 (centres undefined)	i	-9.6	i	i	i	/	/	/
COc1cc(C(CCN2CCN(c3ccccc3)CC2)c2c(OC)cc(OC)c3c(C)cc(=O)oc23)cc(OC)c1OC (centres undefined)	i	-13.9	i	i	i	i	i	i
COc1cc(/C=N/NC(=O)c2cc[n+]([O-])cc2)ccc1O	i	-3.8	i	i	i	/	/	/
COc1cc(C(=O)NCC(c2ccco2)N2CCCC2)ccc1OCc1ccc(Cl)cc1Cl (centres undefined)	/	/	/	i	/	/	/	/
O=C(N/N=C/c1cn(-c2cccs2)nc1-c1ccccc1)c1ccccc1Cl	i	-2.5	i	i	-10*	51.0%*	i	i

Assay outcomes: PubChem BioAssay, Johns Hopkins Ion Channel Center
